In ChEMBL document CHEMBL3526095, “Characterization of the in vitro and in vivo metabolism and disposition and cytochrome P450 inhibition/induction profile of saxagliptin in human” (Drug Metab Dispos, 2012):

Experiments:
[1] = molecular target: T1, Cytochrome P450 2C19 (Homo sapiens, UniProt P33261); test: Inhibition of CYP2C19 in human liver microsomes assessed as (S)-mephenytoin 4'-hydroxylation preincubated for 15 mins by LC-MS/MS analysis; type: ADME
In short: (§1)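 Pooled HLM from 15 donors, probe substrate near its experimentally determined level, in 100 mM phosphate buffer pH 7.4 at 37°C. Saxagliptin tested at 0.1–50 µM, M2 at 0.1–200 µM. Direct inhibition: 3-min equilibration, then reaction started with 1 mM NADPH. Time-dependent inhibition: 15-min preincubation with or without NADPH, then substrate added.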

[2] = molecular target: T1, Cytochrome P450 2C19; test: Inhibition of CYP2C19 in human liver microsomes assessed as (S)-mephenytoin 4'-hydroxylation after 3 mins by LC-MS/MS analysis; type: ADME; in short: as §1
[3] = molecular target: T2, Cytochrome P450 2E1 (Homo sapiens, UniProt P05181); test: Inhibition of CYP2E1 in human liver microsomes assessed as chlorzoxazone 6-hydroxylation after 3 mins by LC-MS/MS analysis in presence of NADPH; type: ADME
T2 sequence (P05181 whole entry): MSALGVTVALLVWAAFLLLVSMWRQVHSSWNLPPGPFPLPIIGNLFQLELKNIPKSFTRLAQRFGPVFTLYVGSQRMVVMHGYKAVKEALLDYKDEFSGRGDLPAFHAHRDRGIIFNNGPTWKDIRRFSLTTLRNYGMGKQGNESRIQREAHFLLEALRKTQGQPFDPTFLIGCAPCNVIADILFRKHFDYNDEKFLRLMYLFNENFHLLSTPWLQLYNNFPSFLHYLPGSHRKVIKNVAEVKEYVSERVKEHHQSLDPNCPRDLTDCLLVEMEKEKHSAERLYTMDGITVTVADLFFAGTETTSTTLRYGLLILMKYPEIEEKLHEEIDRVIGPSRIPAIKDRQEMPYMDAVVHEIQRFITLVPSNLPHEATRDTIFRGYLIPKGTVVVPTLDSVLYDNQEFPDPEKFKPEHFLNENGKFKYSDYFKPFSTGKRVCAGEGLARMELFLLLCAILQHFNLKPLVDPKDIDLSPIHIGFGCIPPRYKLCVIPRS

[4] = molecular target: T3, Cytochrome P450 2C8 (Homo sapiens, UniProt P10632); test: Inhibition of CYP2C8 in human liver microsomes assessed as paclitaxel 6alpha-hydroxylation preincubated for 15 mins by LC-MS/MS analysis in presence of NADPH; type: ADME; in short: as §1
T3 sequence (P10632 whole entry): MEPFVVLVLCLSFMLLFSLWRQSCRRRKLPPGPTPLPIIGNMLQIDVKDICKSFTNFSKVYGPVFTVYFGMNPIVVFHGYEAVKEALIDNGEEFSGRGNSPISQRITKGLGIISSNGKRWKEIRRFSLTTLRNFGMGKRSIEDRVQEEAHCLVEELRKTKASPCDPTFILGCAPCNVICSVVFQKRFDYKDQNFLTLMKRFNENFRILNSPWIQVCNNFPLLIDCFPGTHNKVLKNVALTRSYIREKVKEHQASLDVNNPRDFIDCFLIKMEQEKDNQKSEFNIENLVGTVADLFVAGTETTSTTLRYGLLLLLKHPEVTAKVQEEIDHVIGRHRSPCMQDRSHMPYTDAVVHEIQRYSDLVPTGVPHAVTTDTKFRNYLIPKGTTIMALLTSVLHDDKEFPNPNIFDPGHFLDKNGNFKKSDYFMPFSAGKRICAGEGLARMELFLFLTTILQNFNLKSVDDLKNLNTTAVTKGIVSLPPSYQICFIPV

[5] = molecular target: T4, Cytochrome P450 2C9 (Homo sapiens, UniProt P11712); test: Inhibition of CYP2C9 in human liver microsomes assessed as paclitaxel 6alpha-hydroxylation preincubated for 15 mins by LC-MS/MS analysis in presence of NADPH; type: ADME; details: in the assay text read “tolbutamide hydroxylation” for “paclitaxel 6alpha-hydroxylation”; in short: as §1
T4 sequence (P11712 whole entry): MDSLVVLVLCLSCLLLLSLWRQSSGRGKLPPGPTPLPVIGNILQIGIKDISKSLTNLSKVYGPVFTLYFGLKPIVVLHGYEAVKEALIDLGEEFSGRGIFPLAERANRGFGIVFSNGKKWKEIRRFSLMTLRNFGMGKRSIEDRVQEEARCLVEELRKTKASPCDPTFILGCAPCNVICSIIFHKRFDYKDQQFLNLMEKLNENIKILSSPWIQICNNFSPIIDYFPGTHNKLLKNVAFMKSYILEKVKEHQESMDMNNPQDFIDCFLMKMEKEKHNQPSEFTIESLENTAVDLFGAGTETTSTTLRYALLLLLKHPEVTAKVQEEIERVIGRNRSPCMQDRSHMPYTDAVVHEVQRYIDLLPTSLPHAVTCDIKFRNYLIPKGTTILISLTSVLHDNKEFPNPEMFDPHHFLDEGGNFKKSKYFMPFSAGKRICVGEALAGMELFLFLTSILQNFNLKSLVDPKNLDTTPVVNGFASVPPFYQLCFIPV

[6] = molecular target: T4, Cytochrome P450 2C9; test: Inhibition of CYP2C9 in human liver microsomes assessed as paclitaxel 6alpha-hydroxylation after 3 mins by LC-MS/MS analysis in presence of NADPH; type: ADME; details: in the assay text read “tolbutamide hydroxylation” for “paclitaxel 6alpha-hydroxylation”; in short: as §1
[7] = Drug metabolism in human assessed as parent compound level in urine at 50 mg, po after up to 168 hrs by LC-MS/MS analysis; type: ADME, organism-based; details: in vivo
In short: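 Single 50-mg oral solution dose of [14C]saxagliptin (91.5 µCi) given to healthy male subjects after a 10-h fast. Urine collected as 0–12 h and 12–24 h pools, then in 24-h intervals to 168 h. Saxagliptin and M2 measured by validated positive-ESI LC-MS/MS with MRM; urine standard curves 25–5000 ng/ml for saxagliptin and 50–10,000 ng/ml for M2.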

[8] = test system: Hepatocyte; test: Induction of CYP1A2 mRNA expression in human hepatocytes assessed as phenacetin O-deethylation up to 25 uM by LC-MS/MS analysis; type: ADME, cell-based
In short: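 Primary hepatocytes from three donors treated once daily for 3 days: saxagliptin 0.2–25 µM, M2 0.2–100 µM, 0.1% DMSO as vehicle. Microsomal activity assayed by LC-MS/MS: phenacetin 100 µM with 0.02 mg/ml protein (CYP1A2), bupropion 250 µM with 0.02 mg/ml (CYP2B6), testosterone 200 µM with 0.01 mg/ml (CYP3A4). mRNA measured by TaqMan qPCR as 2^ΔCT relative to endogenous control and DMSO.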

[9] = molecular target: T5, Cytochrome P450 2D6 (Homo sapiens, UniProt P10635); test: Inhibition of CYP2D6 in human liver microsomes assessed as bufuralol 1'-hydroxylation preincubated for 15 mins by LC-MS/MS analysis; type: ADME
T5 sequence (P10635 whole entry): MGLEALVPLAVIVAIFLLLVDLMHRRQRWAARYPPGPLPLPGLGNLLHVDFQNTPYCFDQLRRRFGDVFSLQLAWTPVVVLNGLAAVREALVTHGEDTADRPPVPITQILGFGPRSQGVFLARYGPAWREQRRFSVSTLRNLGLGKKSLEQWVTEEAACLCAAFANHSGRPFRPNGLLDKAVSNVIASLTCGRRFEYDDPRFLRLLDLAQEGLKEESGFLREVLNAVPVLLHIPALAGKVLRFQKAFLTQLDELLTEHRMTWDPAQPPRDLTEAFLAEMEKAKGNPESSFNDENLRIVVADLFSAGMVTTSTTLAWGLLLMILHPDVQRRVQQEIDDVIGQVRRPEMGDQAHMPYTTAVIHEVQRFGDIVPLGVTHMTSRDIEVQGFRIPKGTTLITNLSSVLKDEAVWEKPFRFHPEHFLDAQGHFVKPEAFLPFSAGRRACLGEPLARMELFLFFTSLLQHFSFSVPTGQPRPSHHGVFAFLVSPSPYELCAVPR
In short: (§2)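 Time-dependent format. Pooled human liver microsomes (15 donors) were preincubated 15 min at 37°C with test compound, with and without 1 mM NADPH. The probe substrate was then added at the same concentration as in the direct assay.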

[10] = molecular target: T5, Cytochrome P450 2D6; test: Inhibition of CYP2D6 in human liver microsomes assessed as bufuralol 1'-hydroxylation after 3 mins by LC-MS/MS analysis; type: ADME
[11] = molecular target: T6, Cytochrome P450 3A4 (Homo sapiens, UniProt P08684); test: Drug metabolism assessed as human CYP3A4-mediated 5-hydroxy saxagliptin formation at 10 uM after 30 mins by LC-MS/MS analysis; type: ADME; details: recombinant enzyme, 0.5 h
T6 sequence (P08684 whole entry): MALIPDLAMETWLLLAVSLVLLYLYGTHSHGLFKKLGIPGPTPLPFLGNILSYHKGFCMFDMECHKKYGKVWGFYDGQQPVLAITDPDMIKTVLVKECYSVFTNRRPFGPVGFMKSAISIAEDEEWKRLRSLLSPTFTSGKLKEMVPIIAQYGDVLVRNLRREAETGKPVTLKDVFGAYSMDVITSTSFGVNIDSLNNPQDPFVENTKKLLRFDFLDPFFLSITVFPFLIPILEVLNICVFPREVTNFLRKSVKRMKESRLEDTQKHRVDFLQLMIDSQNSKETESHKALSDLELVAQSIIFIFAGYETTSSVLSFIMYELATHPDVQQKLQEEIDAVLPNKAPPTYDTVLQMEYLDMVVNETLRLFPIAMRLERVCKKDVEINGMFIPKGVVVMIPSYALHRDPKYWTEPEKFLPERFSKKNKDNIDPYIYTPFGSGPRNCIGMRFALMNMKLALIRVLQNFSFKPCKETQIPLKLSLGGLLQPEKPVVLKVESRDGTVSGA

[12] = molecular target: T3, Cytochrome P450 2C8; test: Inhibition of CYP2C8 in human liver microsomes assessed as paclitaxel 6alpha-hydroxylation after 3 mins by LC-MS/MS analysis in presence of NADPH; type: ADME; in short: as §1
[13] = molecular target: T7, Cytochrome P450 2B6 (Homo sapiens, UniProt P20813); test: Inhibition of CYP2B6 in human liver microsomes assessed as bupropion hydroxylation preincubated for 15 mins by LC-MS/MS analysis in presence of NADPH; type: ADME; in short: as §1
T7 sequence (P20813 whole entry): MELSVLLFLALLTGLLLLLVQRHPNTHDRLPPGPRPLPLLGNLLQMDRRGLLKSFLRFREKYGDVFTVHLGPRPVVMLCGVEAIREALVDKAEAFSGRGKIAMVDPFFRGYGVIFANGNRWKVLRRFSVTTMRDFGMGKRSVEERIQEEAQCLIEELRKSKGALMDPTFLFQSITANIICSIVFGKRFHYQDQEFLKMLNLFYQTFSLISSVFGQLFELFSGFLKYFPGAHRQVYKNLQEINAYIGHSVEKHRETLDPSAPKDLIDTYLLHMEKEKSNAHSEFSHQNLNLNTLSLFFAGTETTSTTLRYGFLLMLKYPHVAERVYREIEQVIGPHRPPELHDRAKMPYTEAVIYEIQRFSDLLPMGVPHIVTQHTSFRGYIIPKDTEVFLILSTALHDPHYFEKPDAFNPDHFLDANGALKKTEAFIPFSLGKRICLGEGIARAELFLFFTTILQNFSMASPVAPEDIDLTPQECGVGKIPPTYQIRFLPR

[14] = molecular target: T2, Cytochrome P450 2E1; test: Inhibition of CYP2E1 in human liver microsomes assessed as chlorzoxazone 6-hydroxylation preincubated for 15 mins by LC-MS/MS analysis in presence of NADPH; type: ADME; in short: as §2
[15] = molecular target: T7, Cytochrome P450 2B6; test: Inhibition of CYP2B6 in human liver microsomes assessed as bupropion hydroxylation after 3 mins by LC-MS/MS analysis in presence of NADPH; type: ADME; in short: as §1
[16] = molecular target: T6, Cytochrome P450 3A4; test: Inhibition of CYP3A4 in human liver microsomes assessed as testosterone 6beta-hydroxylation after 3 mins by LC-MS/MS analysis in presence of NADPH; type: ADME
[17] = molecular target: T6, Cytochrome P450 3A4; test: Inhibition of CYP3A4 in human liver microsomes assessed as midazolam 1'-hydroxylation after 3 mins by LC-MS/MS analysis; type: ADME

T1 sequence (P33261 whole entry): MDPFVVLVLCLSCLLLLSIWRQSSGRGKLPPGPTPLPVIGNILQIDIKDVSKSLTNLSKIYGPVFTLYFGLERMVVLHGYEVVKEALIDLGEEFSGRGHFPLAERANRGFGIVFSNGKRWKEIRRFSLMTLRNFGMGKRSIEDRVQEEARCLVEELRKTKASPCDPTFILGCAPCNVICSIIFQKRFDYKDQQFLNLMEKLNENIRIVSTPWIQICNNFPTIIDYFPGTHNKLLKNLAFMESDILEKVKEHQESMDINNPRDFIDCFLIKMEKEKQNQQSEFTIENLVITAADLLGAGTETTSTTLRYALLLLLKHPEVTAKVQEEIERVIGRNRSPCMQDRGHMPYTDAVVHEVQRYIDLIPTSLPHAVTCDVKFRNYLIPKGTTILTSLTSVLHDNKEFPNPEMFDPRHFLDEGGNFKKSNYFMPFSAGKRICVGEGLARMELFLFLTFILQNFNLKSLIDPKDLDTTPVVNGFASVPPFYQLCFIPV

| Compound | IC50 [1] [µM] | IC50 [2] [µM] | IC50 [3] [µM] | IC50 [4] [µM] | IC50 [5] [µM] | IC50 [6] [µM] | Drug metabolism [7] | Activity [8] | IC50 [9] [µM] | IC50 [10] [µM] | Drug metabolism [11] | IC50 [12] [µM] | IC50 [13] [µM] | IC50 [14] [µM] | IC50 [15] [µM] | IC50 [16] [µM] | IC50 [17] [µM] |
| --- | --- | --- | --- | --- | --- | --- | --- | --- | --- | --- | --- | --- | --- | --- | --- | --- | --- |
| N#C[C@@H]1C[C@@H]2C[C@@H]2N1C(=O)[C@@H](N)C12CC3CC(CC(O)(C3)C1)C2 [SAXAGLIPTIN ANHYDROUS] | > 50 | > 50 | > 50 | > 50 | > 50 | > 50 | metabolite_detected | Not Active | > 50 | > 50 | metabolite_detected | > 50 | > 50 | > 50 | > 50 | – | – |
| N#C[C@@H]1C[C@@H]2C[C@@H]2N1C(=O)[C@@H](N)C12CC3CC(O)(CC(O)(C3)C1)C2 | > 200 | > 200 | > 200 | > 200 | > 200 | > 200 | – | – | > 200 | > 200 | – | > 200 | > 200 | > 200 | > 200 | > 200 | > 200 |
